# Screening data: PubChem BioAssay, Broad Institute
# CSC inhib: blocks cancer stem cells; cancer stem cell-like cells viability, luminescence; inhibition, % at 7.5 µM; hit rate 1.1% among 300,000; AID 2717; in the data active = inhibition above about 75%; inconclusive = no clear call, values can overlap the other calls; tested in HMLE shEcad cells
# FN deposition inh: fibronectin deposition inhibition | AID 743247 | hit rate 0.086% among 350,000 | AH1F fibroblasts, Alexa488-fibronectin deposition fluorescence, overnight | inhibition, % at 12.6 µM;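 active = mean inhibition across replicates of 30% or more, regardless of how many single replicates reach that level; inconclusive = mean under 30% yet at least half of replicates reach 30%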;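 note: positive control wells lacked labelled fibronectin entirely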
#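 Material: AH1F fibroblast monolayer depositing Alexa488-labelled fibronectin into matrix / Amount: 10000 AH1F cells per well / Signal: fluorescence 485/525 nm / Medium: DMEM, 2% serum / Compound: single dose, pinned / Incubation: 1 h cell adhesion before compound, then overnight fibronectin incubation / Reagent: Alexa488-FN, 24 nM final / Read-out: inhibition of fibronectin deposition signal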
# Rtt109 HAT inh: inhibitors of Candida albicans Rtt109/Vps75 histone acetyltransferase. Q5AAJ8. purified Rtt109/Vps75, ThioGlo CoA-SH fluorescence, 4 h. inhibition, % at 34.9 µM. hit rate 0.16% among 330,000;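 active = inhibition of at least 50% in every replicate; inconclusive = best replicate reaches 50% inhibition but some replicates fall short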
# Target sequence (Q5AAJ8 whole entry, looked up): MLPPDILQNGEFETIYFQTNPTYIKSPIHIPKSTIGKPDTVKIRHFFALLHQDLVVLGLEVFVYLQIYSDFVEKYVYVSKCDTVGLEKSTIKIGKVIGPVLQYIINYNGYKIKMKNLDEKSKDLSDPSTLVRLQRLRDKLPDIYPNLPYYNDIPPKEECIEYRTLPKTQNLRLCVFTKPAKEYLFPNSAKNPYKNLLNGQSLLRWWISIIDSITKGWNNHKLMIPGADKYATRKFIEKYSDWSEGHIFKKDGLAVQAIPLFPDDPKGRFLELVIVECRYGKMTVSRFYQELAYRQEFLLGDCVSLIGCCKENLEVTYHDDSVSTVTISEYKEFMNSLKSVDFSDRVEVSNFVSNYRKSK
# PglD DTNB: blocks C. jejuni PglD acetyltransferase activity; purified PglD enzyme, DTNB colorimetric CoA detection; inhibition, % at 12.5 µM; hit rate 0.098% among 360,000; in the data active = inhibition above about 16%, passing the limit was not always enough; inconclusive = no clear call, values can overlap the other calls
# SKKanGAS inh: blocks kanamycin growth of S. pyogenes SKKanGAS strain | BacTiter-Glo, 6 h | inhibition, % at 7.5 µM | hit rate 1.3% among 300,000;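 active = mean replicate score, as percent of positive control median, at least 50; inconclusive = mean below 50 but one replicate at or above 50; inactive = mean and every replicate below 50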;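 note: strain carries kanamycin resistance gene driven by streptokinase promoter and grows in 40 µg/ml kanamycin; loss of luminescence reflects streptokinase promoter inhibition or plain growth inhibition; 0% = median of DMSO wells and 100% = positive control at its reference dose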
# PfHsp90 set2: growth inhibition of yeast expressing Plasmodium Hsp90. S. cerevisiae expressing PfHsp90, BacTiter-Glo ATP, 48 h; yeast lacking PDR1 and PDR3 efflux regulators. inhibition, % at 9.4 µM. hit rate 0.32% among 310,000;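 active = every replicate shows inhibition above about 80%, whatever the replicate mean, limit read from the data; inconclusive = mean inhibition reaches the set limit but some replicate falls short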;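 note: 0% = DMSO neutral controls and 100% = 20 µM radicicol positive controls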
# The depositor's hits bear a star; u = inconclusive; x = not tested or not shown. Shown are actives, neighbours in structure and some others; about 1.7% of the full set was active somewhere.
SMILES,CSC inhib,FN deposition inh,Rtt109 HAT inh,PglD DTNB,SKKanGAS inh,PfHsp90 set2
COc1ccccc1S(=O)(=O)N[C@@H]1CC[C@H](CC(=O)N2CCCCC2)O[C@H]1CO,x,x,x,0.4,x,x
Fc1cccc2sc(Nc3nnc(-c4ccco4)o3)nc12,23.3,8.1,-11.0,0.4,71.6*,12.9
CCN(CC)c1ccc(-c2nn3c(-c4ccccc4OC)nnc3s2)cc1,93.4*,x,-15.2,3.3,55.9*,2.6
CO[C@@H]1CC[C@H]2CCN(C)C(=O)[C@@H](C)CN(C)C(=O)c3cc(C#N)ccc3OC[C@@H]1O2,x,10.2,x,3.1,x,x
C[C@@H]1CN([C@H](C)CO)C(=O)Cc2cc(NC(=O)Nc3ccccc3)ccc2O[C@H]1CN(C)C(=O)Nc1ccc(F)cc1,x,x,x,-2.0,x,x
Cc1cc(C)n2c(NC3CCCCC3)c(-c3ccccn3)nc2n1,x,-12.9,x,x,x,x
COc1ccc(CNCC(O)COc2ccc(C(C)(C)c3ccccc3)cc2)cc1 (centres undefined),109.1*,-1.1,26.0,x,5.1,11.7
CC(C)CC#Cc1ccc2c(c1)O[C@@H](CN(C)Cc1ccncc1)[C@H](C)CN([C@@H](C)CO)S2(=O)=O,x,x,x,-1.4,x,x
O=C1CC(N(CCc2ccccc2)C(=S)Nc2cc(Cl)ccc2Cl)C(=O)N1c1c(Cl)cccc1Cl (centres undefined),106.7*,x,0.6,-1.1,29.4,-13.1
O=C(Nc1nnc(-c2ccc(Cl)cc2)o1)Nc1ccccc1Cl,10.8,-4.8,3.9,x,-6.3,11.9
CCn1c(CNc2ccc(Cl)cc2)nnc1SCc1ccccc1,-0.4,-12.2,2.9,-36.8,-0.8,92.5*
COc1ccc(C(c2c(C)[nH]n(C(N)=S)c2=O)C(C#N)C#N)cc1 (centres undefined),2.6,5.9,5.9,2.6,x,-11.9
Cc1n[nH]c(C)c1CCCCOc1ccccc1F,3.4,1.4,-6.8,-4.5,68.0*,6.0
Cc1oc(CC(C)C)cc1C(=O)Nc1cccc2ccccc12,80.4*,x,-0.6,-6.8,20.7,-32.9
O=C(C1CCCCC1)N1C[C@@H]2[C@H](c3ccccc31)[C@@H](CO)N2C(=O)c1ccccc1F,x,x,x,7.4,x,x
Cc1ccc(-c2[nH]nc(N)c2N=Nc2cccc(Cl)c2C)cc1,x,1.2,2.4,-7.4,x,x
O=C(c1cccs1)c1no[n+]([O-])c1C(=O)c1cccs1,-8.1,x,10.4,-2.3,0.8,104.7*
CCCc1cc(=O)n2[nH]cc(-c3ccc(Cl)cc3)c2n1,94.9*,2.9,-12.8,-2.2,84.8*,1.2
CCc1ccccc1NC(=O)NNS(=O)(=O)c1cc(C)ccc1C,-3.2,x,5.7,-6.4,51.2*,6.3
O=C(C[C@H]1C[C@@H]2c3cc(NS(=O)(=O)c4ccc(F)cc4)ccc3O[C@@H]2[C@@H](CO)O1)NCc1ccc(-c2ccccc2)cc1,x,2.6,x,2.2,x,x
CCC[C@@H]1C[C@@]1(CCC)[C@@H](NP(=O)(c1ccccc1)c1ccccc1)c1ccc(C(=O)OC)cc1,-10.5,5.4,x,x,97.0*,x
Nc1ccc(N=Nc2ccccc2)c(N)n1,x,3.0,6.4,4.4,1.6,-24.1
CS(=O)(=O)c1ccc([C@@H](O)[C@@H](CO)NC(=O)C(Cl)Cl)cc1,-16.0,4.8,4.8,-3.0,107.9*,-5.2
Cc1ccc(-c2cc(C(=O)N/N=C/c3c[nH]c4ccccc34)n[nH]2)o1,30.2,17.6,x,x,2.5,-9.4
N/C(Cc1ccc(Cl)cc1Cl)=N\OC(=O)c1cccs1,3.2,11.8,8.8,1.6,-0.7,82.9*
SMILES,CSC inhib,FN deposition inh,Rtt109 HAT inh,PglD DTNB,SKKanGAS inh,PfHsp90 set2
Clc1ccc(-c2csc(Nc3ccccc3)[n+]2Cc2ccco2)c(Cl)c1,x,-8.1,-9.4,x,78.7*,12.0
CC(C)(C)C(=O)/C(=C\c1ccc([N+](=O)[O-])cc1)n1cncn1,118.8*,x,x,x,-7.2,x
C[C@H](CO)N1C[C@H](C)[C@H](CN(C)C(=O)Nc2ccc(C(F)(F)F)cc2)Oc2c(NC(=O)Nc3ccccc3)cccc2C1=O,x,x,x,0.4,x,x
CNc1oc(-c2ccc(Cl)cc2)nc1P(=O)(c1ccccc1)c1ccccc1,119.8*,-5.8,6.4,-1.1,32.1,-57.1
COc1ccc(N/N=C(\C=N\O)C(=O)c2ccc(OC)cc2)cc1,-5.1,x,-7.8,x,1.5,x
CN(C)/N=C/C=C1\CCC/C(=C\c2ccc(F)c(F)c2)C1=O,84.9*,16.9,6.1,x,-12.3,23.0
O=c1cc(O)c2c(=O)n(-c3ccccc3)c3c(c2o1)CCCCCC3,-9.9,5.8,-7.9,-2.6,55.9*,16.5
C[C@H]1CN([C@@H](C)CO)C(=O)c2cccc(NC(=O)C3CC3)c2O[C@@H]1CN(C)C,x,x,x,-2.4,x,x
CC(=O)Nc1ccc(N=Cc2c(O)c(C(=O)Nc3ccccc3)cc3ccccc23)cc1,97.7*,-11.9,x,x,60.7*,x
COc1ccc(-c2nc(-c3ccc4c(c3)OCO4)[nH]c2-c2ccc(OC)cc2)cc1,x,9.2,-3.1,-3.0,55.5*,-19.7
CO[C@@H]1CN(C)C(=O)c2ccc(NC(=O)C3CCCCC3)cc2OC[C@@H](C)N(C(=O)Nc2ccc(C(F)(F)F)cc2)C[C@H]1C,x,x,x,-5.3,x,x
O=C1N[C@@H](Cc2ccccc2)COCc2cn(nn2)CC[C@@H]1Cc1cccc(Cl)c1,x,-1.8,x,x,x,x
CCSc1nnc(NC(=O)c2ccc3ccccc3n2)s1,20.3,x,-8.1,x,82.2*,-32.9
CC(C)(C)NS(=O)(=O)c1ccc(NC(=O)Cc2ccccc2[N+](=O)[O-])cc1,-9.0,1.3,x,x,3.8,-11.1
CC(=O)OCC1=C(C(=O)O)N2C(=O)C(NC(=O)Cn3nc(C(F)F)c(Cl)c3C)C2SC1 (centres undefined),-5.4,5.9,8.5,-3.5,109.4*,56.6
O=C(CSc1nnc(NC(=O)c2ccccc2[N+](=O)[O-])s1)NC1CCCC1,-8.8,-0.5,1.1,-0.8,51.5*,x
COc1ccc(CN(C)CC(=O)Nc2cc3oc4ccccc4c3cc2OC)c(OC)c1,84.1*,-1.6,-0.7,-2.2,1.9,-2.7
Cc1noc(C)c1NC(=O)N(C)C[C@@H]1OCCCC[C@H](C)Oc2ccc(NS(=O)(=O)c3cccs3)cc2C(=O)N([C@@H](C)CO)C[C@@H]1C,x,x,x,0.0,x,x
COC(=O)c1ccccc1NC(=O)c1nc(S(=O)(=O)Cc2ccccc2)ncc1Cl,99.8*,5.4,-18.1,5.1,58.4*,-5.4
C[C@H]1CN([C@@H](C)CO)C(=O)c2cc(NC(=O)C3CCCCC3)ccc2O[C@H]1CN(C)C(=O)NC1CCCCC1,x,6.0,x,1.6,x,x
O=C(NCC[C@@H]1CC[C@H](NS(=O)(=O)c2ccc(Cl)cc2)[C@@H](CO)O1)Nc1ccc(F)cc1,x,-8.2,x,x,x,x
CCCCNc1c(-c2ccc(OC)c(SC3CCCCC3)c2)nc2cnccn12,2.1,x,-11.4,-0.7,103.9*,-57.3
CCn1c(NC(=O)c2ccccc2)nc2ccccc21,7.4,-5.4,12.2,-5.6,22.9,21.7
